Assay results taken from ChEMBL document CHEMBL3297679, “Studies on molecular properties prediction, antitubercular and antimicrobial activities of novel quinoline based pyrimidine motifs” (Bioorg Med Chem Lett, 2014).
In brackets after ≈: the same amount, converted by molar mass.

Tests used:
[1] = system: Escherichia coli; test: Antibacterial activity against Escherichia coli MTCC 443 by conventional broth microdilution method; format: functional
[2] = system: Pseudomonas aeruginosa; test: Antibacterial activity against Pseudomonas aeruginosa MTCC 1688 by conventional broth microdilution method; format: functional
[3] = system: Mycobacterium tuberculosis; test: Antimycobacterial activity against Mycobacterium tuberculosis H37Rv by Lowenstein-Jensen slope method; format: functional; conditions: for MIC: Mycobacterium tuberculosis, H37Rv
[4] = system: Staphylococcus aureus; test: Antibacterial activity against Staphylococcus aureus MTCC 96 by conventional broth microdilution method; format: functional
[5] = system: Pseudomonas aeruginosa; test: Ratio of ciprofloxacin MIC to compound MIC for Pseudomonas aeruginosa MTCC 1688; format: functional
[6] = system: HeLa; test: Cytotoxicity against human HeLa cells after 24 hrs incubation by MTT assay; format: functional, cell-based
Method in brief: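 HeLa cells (1.0 × 10⁴) were exposed to a range of test compound concentrations for 24 h at 37 °C under 5% CO₂. MTT was then added, the supernatant was discarded, and the formazan was dissolved in DMSO. Absorbance was read at 540 nm, and IC₅₀ was reported in µM.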

[7] = system: Streptococcus pyogenes; test: Antibacterial activity against Streptococcus pyogenes MTCC 442 by conventional broth microdilution method; format: functional
[8] = system: Staphylococcus aureus; test: Ratio of ciprofloxacin MIC to compound MIC for Staphylococcus aureus MTCC 96; format: functional
[9] = system: Aspergillus niger; test: Antifungal activity against Aspergillus niger MTCC 282 by conventional broth microdilution method; format: functional
[10] = system: Candida albicans; test: Antifungal activity against Candida albicans MTCC 227 by conventional broth microdilution method; format: functional
[11] = system: Streptococcus pyogenes; test: Ratio of ciprofloxacin MIC to compound MIC for Streptococcus pyogenes MTCC 442; format: functional
[12] = system: Aspergillus clavatus; test: Antifungal activity against Aspergillus clavatus MTCC 1323 by conventional broth microdilution method; format: functional

SMILES	MIC [1]	MIC [2]	inhibition (INH) [3]	MIC [3]	MIC [4]	Ratio [5]	IC50 [6]	MIC [7]	Ratio [8]	MIC [9]	MIC [10]	Ratio [11]	MIC [12]
N#CCCSC1=NC(c2ccc(O)cc2)=CC(c2cc3cc(Cl)ccc3nc2Cl)N1 (configuration not stated)	50 mg/L (≈ 110 µM)	25 mg/L (≈ 54.9 µM)	99%	3.12 mg/L (≈ 6.85 µM)	25 mg/L (≈ 54.9 µM)	2	> 100 µM	12.5 mg/L (≈ 27.5 µM)	4	25 mg/L (≈ 54.9 µM)	250 mg/L (≈ 549 µM)	4	25 mg/L (≈ 54.9 µM)
COc1cccc(C2=CC(c3cc4cc(Cl)ccc4nc3Cl)NC(SCCC#N)=N2)c1 (configuration not stated)	100 mg/L (≈ 213 µM)	250 mg/L (≈ 533 µM)	97%	12.5 mg/L (≈ 26.6 µM)	50 mg/L (≈ 107 µM)	–	–	100 mg/L (≈ 213 µM)	–	500 mg/L (≈ 1070 µM)	500 mg/L (≈ 1070 µM)	–	100 mg/L (≈ 213 µM)
COc1ccc(C2=CC(c3cc4cc(Cl)ccc4nc3Cl)NC(SCCC#N)=N2)cc1 (configuration not stated)	25 mg/L (≈ 53.3 µM)	25 mg/L (≈ 53.3 µM)	99%	0.2 mg/L (≈ 0.426 µM)	12.5 mg/L (≈ 26.6 µM)	–	> 100 µM	25 mg/L (≈ 53.3 µM)	4	250 mg/L (≈ 533 µM)	1000 mg/L (≈ 2130 µM)	4	250 mg/L (≈ 533 µM)
N#CCCSC1=NC(c2cccc(Br)c2)=CC(c2cc3cc(Cl)ccc3nc2Cl)N1 (configuration not stated)	> 1000 mg/L	1000 mg/L (≈ 1930 µM)	66%	–	500 mg/L (≈ 965 µM)	–	–	1000 mg/L (≈ 1930 µM)	–	500 mg/L (≈ 965 µM)	> 1000 mg/L	–	1000 mg/L (≈ 1930 µM)
N#CCCSC1=NC(c2ccc(Br)cc2)=CC(c2cc3cc(Cl)ccc3nc2Cl)N1 (configuration not stated)	1000 mg/L (≈ 1930 µM)	500 mg/L (≈ 965 µM)	58%	–	250 mg/L (≈ 482 µM)	–	–	500 mg/L (≈ 965 µM)	–	1000 mg/L (≈ 1930 µM)	500 mg/L (≈ 965 µM)	–	500 mg/L (≈ 965 µM)
N#CCCSC1=NC(c2ccccc2)=CC(c2cc3cc(Cl)ccc3nc2Cl)N1 (configuration not stated)	500 mg/L (≈ 1140 µM)	250 mg/L (≈ 569 µM)	62%	–	100 mg/L (≈ 228 µM)	–	–	250 mg/L (≈ 569 µM)	–	1000 mg/L (≈ 2280 µM)	1000 mg/L (≈ 2280 µM)	–	500 mg/L (≈ 1140 µM)
N#CCCSC1=NC(c2cccc(Cl)c2)=CC(c2cc3cc(Cl)ccc3nc2Cl)N1 (configuration not stated)	1000 mg/L (≈ 2110 µM)	500 mg/L (≈ 1060 µM)	62%	–	250 mg/L (≈ 528 µM)	–	–	500 mg/L (≈ 1060 µM)	–	500 mg/L (≈ 1060 µM)	> 1000 mg/L	–	1000 mg/L (≈ 2110 µM)
N#CCCSC1=NC(c2ccc(Cl)cc2)=CC(c2cc3cc(Cl)ccc3nc2Cl)N1 (configuration not stated)	1000 mg/L (≈ 2110 µM)	500 mg/L (≈ 1060 µM)	42%	–	250 mg/L (≈ 528 µM)	–	–	500 mg/L (≈ 1060 µM)	–	500 mg/L (≈ 1060 µM)	> 1000 mg/L	–	1000 mg/L (≈ 2110 µM)
N#CCCSC1=NC(c2cccc(F)c2)=CC(c2cc3cc(Cl)ccc3nc2Cl)N1 (configuration not stated)	500 mg/L (≈ 1090 µM)	500 mg/L (≈ 1090 µM)	41%	–	125 mg/L (≈ 273 µM)	–	–	250 mg/L (≈ 547 µM)	–	> 1000 mg/L	1000 mg/L (≈ 2190 µM)	–	500 mg/L (≈ 1090 µM)
N#CCCSC1=NC(c2ccc(F)cc2)=CC(c2cc3cc(Cl)ccc3nc2Cl)N1 (configuration not stated)	1000 mg/L (≈ 2190 µM)	> 1000 mg/L	69%	–	500 mg/L (≈ 1090 µM)	–	–	500 mg/L (≈ 1090 µM)	–	1000 mg/L (≈ 2190 µM)	1000 mg/L (≈ 2190 µM)	–	500 mg/L (≈ 1090 µM)
Cc1cccc(C2=CC(c3cc4cc(Cl)ccc4nc3Cl)NC(SCCC#N)=N2)c1 (configuration not stated)	250 mg/L (≈ 551 µM)	100 mg/L (≈ 221 µM)	81%	–	100 mg/L (≈ 221 µM)	–	–	100 mg/L (≈ 221 µM)	–	500 mg/L (≈ 1100 µM)	1000 mg/L (≈ 2210 µM)	–	500 mg/L (≈ 1100 µM)
Cc1ccc(C2=CC(c3cc4cc(Cl)ccc4nc3Cl)NC(SCCC#N)=N2)cc1 (configuration not stated)	50 mg/L (≈ 110 µM)	50 mg/L (≈ 110 µM)	98%	3.12 mg/L (≈ 6.88 µM)	25 mg/L (≈ 55.1 µM)	–	94.2 µM	25 mg/L (≈ 55.1 µM)	2	500 mg/L (≈ 1100 µM)	500 mg/L (≈ 1100 µM)	2	250 mg/L (≈ 551 µM)
N#CCCSC1=NC(c2cccc([N+](=O)[O-])c2)=CC(c2cc3cc(Cl)ccc3nc2Cl)N1 (configuration not stated)	> 1000 mg/L	1000 mg/L (≈ 2060 µM)	38%	–	500 mg/L (≈ 1030 µM)	–	–	1000 mg/L (≈ 2060 µM)	–	500 mg/L (≈ 1030 µM)	> 1000 mg/L	–	> 1000 mg/L
N#CCCSC1=NC(c2ccc([N+](=O)[O-])cc2)=CC(c2cc3cc(Cl)ccc3nc2Cl)N1 (configuration not stated)	500 mg/L (≈ 1030 µM)	1000 mg/L (≈ 2060 µM)	56%	–	1000 mg/L (≈ 2060 µM)	–	–	500 mg/L (≈ 1030 µM)	–	> 1000 mg/L	> 1000 mg/L	–	1000 mg/L (≈ 2060 µM)
N#CCCSC1=NC(c2cccc(O)c2)=CC(c2cc3cc(Cl)ccc3nc2Cl)N1 (configuration not stated)	125 mg/L (≈ 275 µM)	250 mg/L (≈ 549 µM)	98%	100 mg/L (≈ 220 µM)	100 mg/L (≈ 220 µM)	–	–	100 mg/L (≈ 220 µM)	–	250 mg/L (≈ 549 µM)	500 mg/L (≈ 1100 µM)	–	250 mg/L (≈ 549 µM)
O=C(O)c1cn(C2CC2)c2cc(N3CCNCC3)c(F)cc2c1=O [CIPROFLOXACIN]	25 mg/L (≈ 75.4 µM)	–	–	–	50 mg/L (≈ 151 µM)	–	–	50 mg/L (≈ 151 µM)	–	–	–	–	–
COC1=CC(=O)C[C@@H](C)[C@]12Oc1c(Cl)c(OC)cc(OC)c1C2=O [GRISEOFULVIN]	–	–	–	–	–	–	–	–	–	100 mg/L (≈ 283 µM)	500 mg/L (≈ 1420 µM)	–	100 mg/L (≈ 283 µM)
NNC(=O)c1ccncc1 [ISONIAZID]	–	–	–	0.2 mg/L (≈ 1.46 µM)	–	–	–	–	–	–	–	–	–
